Consider 1 compound from ChEMBL document CHEMBL1145176, “Somatostatin receptor 1 selective analogues: 2. N(alpha)-Methylated scan” (J Med Chem, 2005).

The assay relates to CHO-K1. Briefly: Concentration for inhibition of forskolin-stimulated cAMP accumulation in CCL39 cells. Type of assay: functional, cell-based, Cricetulus griseus. In outline:
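CCL39 cells stably expressing human sst1, seeded in poly-D-lysine-coated 96-well plates at 2 × 10^4 cells/well, grown 24 h. Preincubated 30 min at 37 °C in medium with 0.5 mM IBMX, then 30 min at 37 °C with 0.5 mM IBMX, 7.5 µM forskolin and varying peptide concentrations. Lysed; cAMP measured by scintillation proximity assay. Three independent experiments in triplicate; EC50 from concentration-response curves.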
On the technique in general: Cyclic AMP is a second messenger, typically raised through Gs and lowered through Gi signalling.

“And” between values parts separate entries of the source, which are not always exact repeats. Equal values may be shown once.

As usually defined, the EC50 is the concentration at which the effect is half-maximal. A lower EC50 goes with greater potency. With `CSCC[C@H](NC(=O)[C@H](C)NC(=O)[C@@H]1CCCN1C(=O)[C@H](CC(N)=O)NC(=O)[C@H](CO)NC(=O)[C@H](CC(N)=O)NC(=O)[C@H](C)NC(=O)[C@@H](N)CO)C(=O)N[C@@H](C)C(=O)N1CCC[C@H]1C(=O)N[C@@H](CCCNC(=N)N)C(=O)N[C@@H](CCC(=O)O)C(=O)N[C@@H](CCCNC(=N)N)C(=O)N[C@@H](CCCCN)C(=O)N[C@@H](C)C(=O)NCC(=O)N[C@H]1CSSC[C@@H](C(=O)O)NC(=O)[C@H](CO)NC(=O)[C@H]([C@@H](C)O)NC(=O)[C@H](Cc2ccccc2)NC(=O)[C@H]([C@@H](C)O)NC(=O)[C@H](CCCCN)NC(=O)[C@H](Cc2c[nH]c3ccccc23)NC(=O)[C@H](Cc2ccccc2)NC(=O)[C@H](Cc2ccccc2)NC(=O)[C@H](CC(N)=O)NC(=O)[C@H](CCCCN)NC1=O`, the EC50 is 0.18 nM and 0.77 nM.
